Hck Nef HTS: inhibitors of Nef-activated human Hck kinase, primary screen, biochemical, Z-Lyte FRET, 384-well, Hck-YEEI. Tyrosine-protein kinase HCK (Homo sapiens), P08631. Recombinant Hck-YEEI plus Nef, Z-Lyte FRET kinase assay. inhibition, % at 20 µM. 220,000 tested, 0.68% active;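 active = Hck-Nef kinase inhibition above about 50%, limit read from the data; inactive = inhibition below that limit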;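 also: 0% = DMSO with Hck plus Nef and 100% = Hck alone without Nef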
NCF1 inh: p47phox/p22phox peptide binding inhibitors, primary screen, biochemical, uHTS, NADPH oxidase regulatory subunit; fluorescence polarization, 2 h; Neutrophil cytosol factor 1 (Homo sapiens), P14598; 220,000 tested, 0.53% active; inhibition, % at 24.7 µM;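 also: 0% = p47phox with labelled peptide and 100% = labelled peptide alone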
eIF4E-4G inh: eIF4E–eIF4G protein interaction inhibitors, primary screen, biochemical, uHTS, TR-FRET, eIF4GI fragment. inhibition, % at 21.7 µM. AID 782, 2007. 220,000 tested, 0.37% active. TR-FRET eIF4E-eIF4GI(517-606) binding, 2 h. Eukaryotic translation initiation factor 4E (Mus musculus) + Eukaryotic translation …;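 also: 0% = full FRET control wells and 100% = background wells lacking eIF4GI fragment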
Diaphorase act: compounds boosting diaphorase resazurin reduction – biochemical, uHTS, resorufin fluorescence, counter-screen for diaphorase-coupled primary assays, primary screen | Diaphorase/resazurin coupled assay, 16 min; stronger effect = higher value; 1 = vehicle wells, 0 = NADH-free wells | activation factor at 20 µM | 190,000 tested, 0.005% active;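 active = diaphorase activity raised at least twofold by the compound at 20 µM; inactive = activation factor below 2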
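Material: Purified diaphorase enzyme from Clostridium kluyveri | Buffer or medium: 50 mM HEPES pH 7.4 with 4.542 mM MgCl2, 0.005% Tween 20 | Times: 16 min enzyme reaction, ambient temperature | Signal: Red resorufin fluorescence at 544/590 nm excitation/emission | Measure: Increased resorufin signal from activators or reducing compounds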
14-3-3 Bad PPI: inhibitors of 14-3-3 zeta/Bad binding, primary screen, biochemical, TR-FRET, bovine 14-3-3 zeta | 14-3-3 protein zeta/delta (Bos taurus), P63103 | 220,000 tested, 0.71% active | TR-FRET 14-3-3zeta/Dy647-pBad peptide displacement, 1 h | inhibition, % at 21.7 µM | AID 781, 2007;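 active = inhibition above about 70%, limit read from the data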;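 also: 0% = full 14-3-3 plus peptide FRET controls and 100% = background without 14-3-3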
Hck Nef conf: retest of Hck:Nef kinase inhibitor hits, confirmation, biochemical, Z-Lyte FRET, 384-well, p-Tyr peptide counterscreen; 1,300 tested, 28% active; Recombinant Hck-YEEI:Nef, Z-Lyte FRET kinase assay; calls only at 10 µM; shares compounds with Hck Nef HTS;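 active = average inhibition of at least 50%, with Z-scores no higher than 3 in both the phospho-tyrosine peptide and fluorescence counterscreens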
Active calls of the source: *; i = inactive; · = not tested or not shown; + = active, no number; [ ] = dose if it differs, or a comment. This is a sample that favours compounds with a hit; in the whole collection about 2% have one here.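 The calls were made as follows, unless noted: active = inhibition above about 30% (limit read from the data); inactive = the rest.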

SMILES | Hck Nef HTS | NCF1 inh | eIF4E-4G inh | Diaphorase act | 14-3-3 Bad PPI | Hck Nef conf
c1ccc(-c2ccc(OCCOCCn3cncn3)cc2)cc1 | 0 | -5 | 6 | 0.9 | 73* | ·
COc1ccc(C(=O)CSc2nnc(-c3ccco3)n2C)cc1 | 0 | 3 | 5 | 1 | 10 | ·
COc1ccc2c(c1)C(=NNC(=O)c1ccccn1)c1cc(OC)ccc1-2 | 2 | 49* | 0 | 1 | 51 | ·
COc1ccc(OC)c(Nc2nc(-c3cccs3)cs2)c1 | 1 | -12 | -4 | 0.8 | -20 | ·
CC1=C(C#N)C(=O)NC(=O)/C1=C\c1ccc(-c2ccc(C)cc2[N+](=O)[O-])o1 | 100* | -6 | 33* | 0.4 | 48 | +
COc1ccc(C(=O)CSc2nnc(-c3ccco3)c(-c3ccco3)n2)cc1 | 85* | 5 | 20 | 0.4 | 29 | i
COc1cc(/C=C(/C#N)c2ccc(F)cc2)ccc1OCc1ccc(C(=O)O)o1 | 55* | -15 | -6 | 0.9 | 2 | +
CCOC(=O)C1CCN(C(=O)c2cccnc2Oc2ccccc2)CC1 | -5 | 12 | -7 | · | 1 | ·
Cc1[nH]c2ccccc2c1/C=N/Nc1ccccn1 | 65* | -7 | -2 | 0.8 | -17 | +
COc1ccc(/C=C/c2nnc(NC(=O)C(C)(C)C)s2)cc1 | 27 | -12 | 2 | · | -2 | ·
C/C(=N\NC(=O)c1cccc(N/N=C(\C)c2cc(O)ccc2O)c1)c1cc(O)ccc1O | 57* | -51 | -8 | 0.8 | -8 | i
Cc1cc2c(s1)c1cnn(CC(=O)NCCc3ccccc3)c(=O)c1n2C | 76* | 30* | 5 | 0.9 | 28 | i
O=C(N=Nc1c(O)[nH]c2ccc(F)cc12)C1COc2ccccc2O1 (configuration not stated) | 16 | -11 | 3 | · | -2 | ·
CCOc1ccc(-c2nnc(N)s2)cc1 | 1 | -6 | 1 | 0.8 | 1 | ·
CC(C)n1cnc2cc(NCc3ccco3)ccc21 | 79* | 10 | -2 | 0.9 | 70* | i
O=C(NCCN1CCCOC1=O)C(=O)NCCN1CCCOC1=O | 21 | -13 | -2 | · | 3 | ·
COc1cccc(Nc2nc(-c3cccc(N4C(=O)c5ccccc5C4=O)c3)cs2)c1 | -1 | -13 | -6 | 0.8 | 84* | ·
Cc1ccc(C2=NC(=O)/C(=C/c3cc(O)c(O)c(Br)c3)S2)cc1 | 50* | -51 | 7 | 0.2 | 29 | +
Cc1ccc(-c2nc3ccccc3[nH]2)cc1NC(=O)c1sc2cc(Cl)ccc2c1Cl | 73* | -14 | -4 | 1.1 | 11 | i
COC(=O)c1ccc(COc2ccc(C=O)cc2OC)o1 | 17 | 0 | 1 | 0.9 | 12 | ·
CC1=C(C(=O)N2CCCCC2)C2(CCC(C)CC2)OC1=O (configuration not stated) | 20 | -7 | 1 | 1.1 | -27 | ·
N=C1S/C(=C\c2ccc(-c3ccccc3C(=O)O)o2)C(=O)N1c1ccc2c(c1)OCO2 | 85* | 15 | 8 | 0.3 | 70 | +
O=C(O)CSc1cc(C(=O)c2ccccc2O)cn2c(=O)c3c(-c4ccccc4)csc3nc12 | 61* | -28 | 17 | 0.7 | 7 | +
O=C(Nc1ccc2oc(=O)ccc2c1)c1ccc(-c2cccc(Cl)c2)o1 | 65* | 26 | 18 | · | 92* | i
COc1ccc(-c2nc(N3CCOCC3)nc3n[nH]c(N)c23)cc1 | 64* | -21 | -2 | 0.9 | 1 | +
